Source: ChEMBL document CHEMBL3232844, “Synthesis and structure activity relationships of schweinfurthin indoles” (2014)

Columns and labels:
Assay type in all cases: functional
CCRF-CEM = assay: Cytotoxicity against human CCRF-CEM cells
HL-60(TB) = assay: Cytotoxicity against human HL-60(TB) cells
How it was run: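 Tested within the NCI 60-cell-line screen, with GI50 as the read-out. Values are the average of two independent experiments. The lowest concentration tested was 10 nM.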

K562 = assay: Cytotoxicity against human K562 cells
How it was run: (§1)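 Tested in a 60-cell-line human tumor panel screen; the read-out is growth inhibition, reported as GI50 for each cell line.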

MOLT-4 = assay: Cytotoxicity against human MOLT4 cells; how it was run: as §1
A549 = assay: Cytotoxicity against human A549 cells; how it was run: as §1
HOP-62 = assay: Cytotoxicity against human HOP62 cells; how it was run: as §1
NCI-H226 = assay: Cytotoxicity against human NCI-H226 cells; how it was run: as §1
NCI-H23 = assay: Cytotoxicity against human NCI-H23 cells; how it was run: as §1
COLO 205 = assay: Cytotoxicity against human COLO205 cells; how it was run: as §1
HCC 2998 = assay: Cytotoxicity against human HCC2998 cells; how it was run: as §1
HCT-116 = assay: Cytotoxicity against human HCT116 cells; how it was run: as §1
[1] = Cytotoxicity against human HCT15 cells; how it was run: as §1
KM12 = assay: Cytotoxicity against human KM12 cells; how it was run: as §1
SF-268 = assay: Cytotoxicity against human SF268 cells; how it was run: as §1
SF-539 = assay: Cytotoxicity against human SF539 cells; how it was run: as §1
SNB-19 = assay: Cytotoxicity against human SNB19 cells; how it was run: as §1
SNB-75 = assay: Cytotoxicity against human SNB75 cells
How it was run: (§2)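 Cell line run as part of the 60-cell-line screening panel; growth inhibition was reported as a GI50 for each line.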

LOX IMVI = assay: Cytotoxicity against human LOXIMVI cells; how it was run: as §1
M14 = assay: Cytotoxicity against human M14 cells; how it was run: as §1
MDA-MB-435 = assay: Cytotoxicity against human MDA-MB-435 cells; how it was run: as §1
NCI-H322M = assay: Cytotoxicity against human NCI-H322M cells; how it was run: as §1
NCI-H460 = assay: Cytotoxicity against human NCI-H460 cells; how it was run: as §1
SK-MEL-2 = assay: Cytotoxicity against human SK-MEL-2 cells; how it was run: as §1
SK-MEL-5 = assay: Cytotoxicity against human SK-MEL-5 cells; how it was run: as §1
[2] = Cytotoxicity against human UACC62 cells; how it was run: as §2
IGROV-1 = assay: Cytotoxicity against human IGROV1 cells; how it was run: as §1
[3] = Cytotoxicity against human OVCAR4 cells; how it was run: as §1
[4] = Cytotoxicity against human OVCAR5 cells; how it was run: as §1
[5] = Cytotoxicity against human OVCAR8 cells; how it was run: as §1
[6] = Cytotoxicity against human NCI-ADR-RES cells; how it was run: as §1
SK-OV-3 = assay: Cytotoxicity against human SKOV3 cells; how it was run: as §1
786-0 = assay: Cytotoxicity against human 786-0 cells; how it was run: as §1
A498 = assay: Cytotoxicity against human A498 cells; how it was run: as §1
ACHN = assay: Cytotoxicity against human ACHN cells; how it was run: as §1
CAKI-1 = assay: Cytotoxicity against human Caki1 cells; how it was run: as §1
[7] = Cytotoxicity against human UO31 cells; how it was run: as §2
PC-3 = assay: Cytotoxicity against human PC3 cells; how it was run: as §1
DU-145 = assay: Cytotoxicity against human DU145 cells; how it was run: as §1
MCF7 = assay: Cytotoxicity against human MCF7 cells; how it was run: as §1
MDA-MB-231 = assay: Cytotoxicity against human MDA-MB-231 cells; how it was run: as §1
BT-549 = assay: Cytotoxicity against human BT549 cells; how it was run: as §1
T47D = assay: Cytotoxicity against human T47D cells; how it was run: as §2
MDA-MB-468 = assay: Cytotoxicity against human MDA-MB-468 cells; how it was run: as §1
[8] = read-out: pLC50 (the source's name) (converted)

COc1cc(/C=C/c2cc(O)c3c(CC=C(C)C)c[nH]c3c2)cc2c1O[C@]1(C)CC[C@@H](O)C(C)(C)[C@H]1C2
GI50 (CCRF-CEM): 0.148 µM | CC50 (CCRF-CEM; [8]): 50.1 µM | TGI (CCRF-CEM; read-out: pTGI (converted)): 50.1 µM | GI50 (HL-60(TB)): 0.251 µM | CC50 (HL-60(TB); [8]): 50.1 µM | TGI (HL-60(TB); read-out: pTGI (converted)): 18.6 µM | GI50 (K562): 0.224 µM | CC50 (K562; [8]): 50.1 µM | TGI (K562; read-out: pTGI (converted)): 7.76 µM | GI50 (MOLT-4): 0.17 µM | CC50 (MOLT-4; [8]): 50.1 µM | TGI (MOLT-4; read-out: pTGI (converted)): 50.1 µM | GI50 (A549): 1.7 µM | CC50 (A549; [8]): 50.1 µM | TGI (A549; read-out: pTGI (converted)): 50.1 µM | GI50 (HOP-62): 0.234 µM | CC50 (HOP-62; [8]): 50.1 µM | GI50 (NCI-H226): 4.37 µM | CC50 (NCI-H226; [8]): 50.1 µM | TGI (NCI-H226; read-out: pTGI (converted)): 50.1 µM | GI50 (NCI-H23): 0.427 µM | CC50 (NCI-H23; [8]): 50.1 µM | TGI (NCI-H23; read-out: pTGI (converted)): 22.4 µM | GI50 (COLO 205): 0.302 µM | CC50 (COLO 205; [8]): 6.46 µM | TGI (COLO 205; read-out: pTGI (converted)): 1.35 µM | GI50 (HCC 2998): 3.02 µM | CC50 (HCC 2998; [8]): 50.1 µM | TGI (HCC 2998; read-out: pTGI (converted)): 50.1 µM | GI50 (HCT-116): 3.24 µM | CC50 (HCT-116; [8]): 50.1 µM | TGI (HCT-116; read-out: pTGI (converted)): 50.1 µM | GI50 ([1]; HCT-15): 0.17 µM | CC50 ([1]; HCT-15, read-out: pLC50 (the source's name) (converted)): 50.1 µM | TGI ([1]; HCT-15, read-out: pTGI (converted)): 1.55 µM | GI50 (KM12): 0.275 µM | TGI (KM12; read-out: pTGI (converted)): 1.12 µM | GI50 (SF-268): 1.02 µM | CC50 (SF-268; [8]): 50.1 µM | TGI (SF-268; read-out: pTGI (converted)): 50.1 µM | GI50 (SF-539): 0.0407 µM | CC50 (SF-539; [8]): 2.95 µM | TGI (SF-539; read-out: pTGI (converted)): 0.257 µM | GI50 (SNB-19): 0.708 µM | CC50 (SNB-19; [8]): 50.1 µM | TGI (SNB-19; read-out: pTGI (converted)): 50.1 µM | GI50 (SNB-75): 0.055 µM | CC50 (SNB-75; [8]): 50.1 µM | TGI (SNB-75; read-out: pTGI (converted)): 50.1 µM | GI50 (LOX IMVI): 0.2 µM | CC50 (LOX IMVI; [8]): 50.1 µM | TGI (LOX IMVI; read-out: pTGI (converted)): 1.17 µM | GI50 (M14): 0.251 µM | TGI (M14; read-out: pTGI (converted)): 1.02 µM | GI50 (MDA-MB-435): 0.676 µM | CC50 (MDA-MB-435; [8]): 50.1 µM | TGI (MDA-MB-435; read-out: pTGI (converted)): 50.1 µM | GI50 (NCI-H322M): 10.5 µM | CC50 (NCI-H322M; [8]): 50.1 µM | TGI (NCI-H322M; read-out: pTGI (converted)): 50.1 µM | GI50 (NCI-H460): 0.417 µM | CC50 (NCI-H460; [8]): 50.1 µM | TGI (NCI-H460; read-out: pTGI (converted)): 50.1 µM | GI50 (SK-MEL-2): 0.269 µM | CC50 (SK-MEL-2; [8]): 50.1 µM | TGI (SK-MEL-2; read-out: pTGI (converted)): 50.1 µM | GI50 (SK-MEL-5): 0.158 µM | CC50 (SK-MEL-5; [8]): 1.82 µM | TGI (SK-MEL-5; read-out: pTGI (converted)): 0.575 µM | GI50 ([2]; UACC-62): 0.138 µM | CC50 ([2]; UACC-62, read-out: pLC50 (the source's name) (converted)): 3.63 µM | TGI ([2]; UACC-62, read-out: pTGI (converted)): 0.407 µM | GI50 (IGROV-1): 0.417 µM | CC50 (IGROV-1; [8]): 50.1 µM | TGI (IGROV-1; read-out: pTGI (converted)): 50.1 µM | GI50 ([3]; OVCAR-4): 5.25 µM | CC50 ([3]; OVCAR-4, read-out: pLC50 (the source's name) (converted)): 50.1 µM | TGI ([3]; OVCAR-4, read-out: pTGI (converted)): 50.1 µM | GI50 ([4]; OVCAR-5): 15.1 µM | CC50 ([4]; OVCAR-5, read-out: pLC50 (the source's name) (converted)): 50.1 µM | TGI ([4]; OVCAR-5, read-out: pTGI (converted)): 50.1 µM | GI50 ([5]; OVCAR-8): 12.9 µM | CC50 ([5]; OVCAR-8, read-out: pLC50 (the source's name) (converted)): 50.1 µM | TGI ([5]; OVCAR-8, read-out: pTGI (converted)): 50.1 µM | GI50 [6]: 8.51 µM | CC50 [6, 8]: 50.1 µM | TGI ([6]; read-out: pTGI (converted)): 50.1 µM | GI50 (SK-OV-3): 3.55 µM | LC50 (SK-OV-3): 50.1 µM | TGI (SK-OV-3; read-out: pTGI (converted)): 32.4 µM | GI50 (786-0): 0.0851 µM | LC50 (concentration killing 50% of cells) (786-0): 50.1 µM | TGI (786-0; read-out: pTGI (converted)): 0.501 µM | GI50 (A498): 0.129 µM | CC50 (A498; [8]): 50.1 µM | TGI (A498; read-out: pTGI (converted)): 0.724 µM | GI50 (ACHN): 1.48 µM | LC50 (concentration killing 50% of cells) (ACHN): 50.1 µM | TGI (ACHN; read-out: pTGI (converted)): 50.1 µM | GI50 (CAKI-1): 0.263 µM | LC50 (CAKI-1): 50.1 µM | TGI (CAKI-1; read-out: pTGI (converted)): 50.1 µM | GI50 ([7]; UO-31): 0.269 µM | LC50 ([7]; UO-31): 50.1 µM | TGI ([7]; UO-31, read-out: pTGI (converted)): 1.48 µM | GI50 (PC-3): 0.229 µM | LC50 (PC-3): 50.1 µM | TGI (PC-3; read-out: pTGI (converted)): 50.1 µM | GI50 (DU-145): 3.55 µM | LC50 (50% lethal concentration) (DU-145): 50.1 µM | TGI (DU-145; read-out: pTGI (converted)): 50.1 µM | GI50 (MCF7): 0.355 µM | LC50 (MCF7): 50.1 µM | TGI (MCF7; read-out: pTGI (converted)): 3.63 µM | GI50 (MDA-MB-231): 0.724 µM | LC50 (MDA-MB-231): 50.1 µM | TGI (MDA-MB-231; read-out: pTGI (converted)): 50.1 µM | GI50 (BT-549): 0.107 µM | CC50 (BT-549; [8]): 50.1 µM | TGI (BT-549; read-out: pTGI (converted)): 13.2 µM | GI50 (T47D): 5.25 µM | CC50 (T47D; [8]): 50.1 µM | TGI (T47D; read-out: pTGI (converted)): 31.6 µM | GI50 (MDA-MB-468): 0.513 µM | LC50 (MDA-MB-468): 46.8 µM | TGI (MDA-MB-468; read-out: pTGI (converted)): 9.33 µM
